Assay results: ChEMBL document CHEMBL4177771, “Endoplasmic Reticulum-Localized Two-Photon-Absorbing Boron Dipyrromethenes as Advanced Photosensitizers for Photodynamic Therapy” (J Med Chem, 2018)
Active and inactive are the calls of the source. The calls are words filed in the database; no cut-off is given here.

Tests used:
[1] = Induction of singlet oxygen generation in PBS assessed as increase in decay of DPBF at 2 uM by spectroscopic method; assay type: functional
HeLa = experiment: Photocytotoxicity against human HeLa cells assessed as decrease in cell viability preincubated in dark for 2 hrs followed by illumination by halogen lamp for 20 mins by MTT assay; assay type: functional, cell-based
Procedure, shortened: (§1)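 Cells seeded at 2 × 10^5 cells mL−1 in 96-well plates 24 h before; 2 h dark incubation with compound (0.0125–0.4 μM or 0.5–8 μM), PBS wash, re-feed. Then 300 W halogen lamp with red filter (λ > 610 nm), 40 mW cm−2, 20 min at r.t. (48 J cm−2). MTT read-out at 490 nm. IC50 = concentration killing 50% of cells. Three independent experiments, quadruplicate.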

HepG2 = experiment: Photocytotoxicity against human HepG2 cells assessed as decrease in cell viability preincubated in dark for 2 hrs followed by illumination by halogen lamp for 20 mins by MTT assay; assay type: functional, cell-based; procedure, shortened: as §1
[2] = Dark toxicity against human HeLa cells assessed as decrease in cell viability at 0.5 to 8 uM incubated for 2 hrs by MTT assay; assay type: cell-based
Procedure, shortened: (§2)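 Cells seeded at 2 × 10^5 cells mL−1 in 96-well plates 24 h before; incubated with compound (0.4–0.0125 μM or 8–0.5 μM series) in dark 2 h, washed with PBS, re-fed, kept unirradiated. MTT (3 mg mL−1) added, 4 h at 37 °C, DMSO added, absorbance at 490 nm. Mean ± SEM of three independent experiments, each in quadruplicate. HepG2 cells were grown in RPMI 1640 and HeLa in DMEM.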

[3] = Dark toxicity against human HepG2 cells assessed as decrease in cell viability at 0.5 to 8 uM incubated for 2 hrs by MTT assay; assay type: cell-based; conditions: hepg2, 2 h; procedure, shortened: as §2
[4] = Drug uptake in human HeLa cells at 4 uM after 4 hrs by flow cytometric method; assay type: ADME, cell-based
Procedure, shortened: (§3)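 Cells in 35 mm dishes incubated in RPMI 1640 at 37 °C, 5% CO2, with 2 μM for 2 h or 4 μM for 4 h. Rinsed, trypsinised, pelleted at 400g, resuspended in HBSS. Flow cytometry on 10^4 cells: excitation 640 nm, emission 720–840 nm. Triplicate; mean ± SD of three independent experiments.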

[5] = Drug uptake in human HepG2 cells at 4 uM after 4 hrs by flow cytometric method; assay type: ADME, cell-based; conditions: hepg2, 4 h; procedure, shortened: as §3
[6] = Stability of the compound in PBS at 2 uM measured over 25 mins in presence of illumination by halogen lamp; assay type: physicochemical; conditions: buffer
[7] = Drug uptake in endoplasmic reticulum of human HeLa cells at 4 uM after 4 hrs by ER-tracker green-based confocal microscopic method; assay type: ADME, subcellular
Procedure, shortened: (§4)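 Cells on glass-bottom dishes given 2 μM for 2 h or 4 μM for 4 h at 37 °C. After PBS washes, stained in HBSS with 0.2 μM ER-tracker or Mito-tracker green for 15 min at 37 °C. Confocal imaging: trackers excited at 488 nm, emission 500–570 nm; BODIPY excited at 633 nm, emission 650–760 nm.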

[8] = Drug uptake in endoplasmic reticulum of human HepG2 cells at 4 uM after 4 hrs by ER-tracker green-based confocal microscopic method; assay type: ADME, subcellular; conditions: hepg2, 4 h; procedure, shortened: as §4
[9] = Drug uptake in mitochondria of human HeLa cells at 4 uM after 4 hrs by Mito-tracker green-based confocal microscopic method; assay type: ADME; procedure, shortened: as §4
[10] = Drug uptake in mitochondria of human HepG2 cells at 4 uM after 4 hrs by Mito-tracker green-based confocal microscopic method; assay type: ADME; conditions: hepg2, 4 h; procedure, shortened: as §4
[11] = Drug uptake in lysosome of human HeLa cells at 4 uM after 4 hrs by […]-based confocal microscopic method; assay type: ADME, subcellular
[12] = Drug uptake in lysosome of human HepG2 cells at 4 uM after 4 hrs by […]-based confocal microscopic method; assay type: ADME, subcellular; conditions: hepg2, 4 h
[13] = Induction of singlet oxygen generation in DMF assessed as increase in decay of DPBF at 1 uM by spectroscopic method

Row | Drug uptake [4] | Drug uptake [5] | Stability [6] | Drug uptake [7] | Drug uptake [8] | Drug uptake [9] | Drug uptake [10] | Drug uptake [11] | Drug uptake [12] | SMILES | Activity [1] | IC50 (HeLa) [µM] | IC50 (HepG2) [µM] | Activity [2] | Activity [3] | Activity [13]
1 | Active | Active | Stable | Active | Active | Not Active | Not Active | Not Active | Not Active | COCCOCCOCCn1c2ccccc2c2cc(/C=C/C3=[N+]4C(=C(c5ccc(OCC(=O)NCCc6ccc(S(=O)(=O)NC(=O)NC7CCCCC7)cc6)cc5)c5c(C)c(Br)c(/C=C/c6ccc7c(c6)c6ccccc6n7CCOCCOCCOC)n5[B-]4(F)F)C(C)=C3Br)ccc21 | Active | 3.2 | 5.2 | Non-Toxic | Non-Toxic | Active
2 |  |  |  | Not Active | Not Active | Not Active | Not Active | Not Active | Not Active | CCOC(=O)COc1ccc(C2=C3C(C)=C(Br)C(/C=C/c4ccc5c(c4)c4ccccc4n5CCOCCOCCOC)=[N+]3[B-](F)(F)n3c(/C=C/c4ccc5c(c4)c4ccccc4n5CCOCCOCCOC)c(Br)c(C)c32)cc1 |  |  |  |  |  | 
